This is a sample that favours compounds with a hit; in the whole collection about 4.7% have one here.
MT1-MMP act inh: inhibitors of human MT1-MMP activation. GFP/RFP ratio change, % at 20 µM. HT1080 RFP-PRO-GFP cells, GFP/RFP ratio fluorescence, overnight; percent of plate control window, DMSO zero. P50281. hit rate 0.061% among 360,000. AID 651647;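 active = GFP/RFP ratio change of at least 30% with cell ATP level not reduced by more than half and red fluorescence within 50% of control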
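Read-out: GFP/RFP fluorescence ratio; Test system: RFP-PRO-GFP reporter HT1080 cells; Compound dosing: single-point 20 µM compound, 1% DMSO; Times: overnight compound exposure at 37 °C.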
ADAM10 inh: inhibits human ADAM10. recombinant ADAM10, EDANS/DABCYL FRET peptide cleavage, 3 h. O14672. AID 720582. hit rate 0.62% among 370,000. inhibition, % at 7 µM;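 active = inhibition above a per-campaign cutoff equal to the mean of compounds falling between control-based bounds plus 3 SD, cut at about 20% in these data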;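 note: 0% = DMSO wells while the 100% control is not disclosed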
ADAM17 inh: ADAM17 inhibition, QFRET primary screen. P78536. inhibition, % at 6.95 µM. hit rate 0.83% among 370,000. AID 720648. recombinant ADAM17, EDANS/DABCYL FRET peptide cleavage;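 active = inhibition above the mean of compounds lying between control limits plus 3 SD, set per campaign, cut at about 8.5% in these data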;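 note: 0% = DMSO-only wells as the low control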
Target sequence (P78536 215-824 limits assumed): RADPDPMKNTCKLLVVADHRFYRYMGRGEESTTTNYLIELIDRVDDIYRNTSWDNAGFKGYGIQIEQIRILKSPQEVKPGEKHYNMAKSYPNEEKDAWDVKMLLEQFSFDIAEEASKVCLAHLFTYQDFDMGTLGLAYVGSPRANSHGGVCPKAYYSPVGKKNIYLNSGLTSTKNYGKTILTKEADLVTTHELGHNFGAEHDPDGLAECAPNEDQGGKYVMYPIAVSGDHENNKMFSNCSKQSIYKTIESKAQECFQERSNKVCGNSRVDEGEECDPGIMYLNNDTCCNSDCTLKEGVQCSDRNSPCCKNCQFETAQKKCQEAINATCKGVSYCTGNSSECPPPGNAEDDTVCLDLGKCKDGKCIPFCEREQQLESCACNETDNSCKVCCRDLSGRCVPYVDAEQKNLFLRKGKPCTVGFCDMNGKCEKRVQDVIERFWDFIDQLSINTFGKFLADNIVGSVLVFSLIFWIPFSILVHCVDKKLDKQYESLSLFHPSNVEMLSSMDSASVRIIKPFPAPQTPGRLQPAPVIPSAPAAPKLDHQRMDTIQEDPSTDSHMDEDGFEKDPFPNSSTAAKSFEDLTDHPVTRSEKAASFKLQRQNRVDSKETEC
MPTP inh: blocks calcium-induced mitochondrial swelling | AID 602449 | hit rate 1.4% among 360,000 | isolated mouse mitochondria, Ca2+ swelling absorbance, 30 min | inhibition, % at 10 µM;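 active = inhibition of 50% or more, scaled per plate between neutral and stimulator controls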;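 note: 0% = DMSO wells given calcium and 100% = 1 mM EGTA wells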
GRIN3A LBD mod: modulates the human NR3A ligand-binding domain. Tm shift relative to glycine control, % at 25 µM. AID 1259313. NR3A LBD differential scanning fluorimetry, Tm shift; 0% = protein alone, 100% = glycine-bound protein. hit rate 2.5% among 340,000;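 active = melting temperature shift of at least 10% of the positive control shift, at one fixed dose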
SKN-1 block: blocks SKN-1 activity in C. elegans; C. elegans VP596 Pgst-4::GFP/RFP ratio, acrylamide-induced, 24 h; inhibition, % at 21.8 µM; hit rate 0.49% among 360,000;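 active = interference check ratio from 0.5 to 1.5 plus GFP to RFP signal ratio inhibition reaching or exceeding a fixed threshold, cut at about 30% in these data, passing the limit was not always enough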
The depositor's hits bear a star.

For Cc1nnc2sc(-c3ccc(-c4ccc(Cl)c(C(F)(F)F)c4)o3)nn12 the results were MT1-MMP act inh 3, ADAM10 inh -458, ADAM17 inh -125, MPTP inh 2, GRIN3A LBD mod -5 and SKN-1 block -14.
`CCOC(=O)c1c(NC(=O)C2c3ccccc3Oc3ccccc32)sc(C(N)=O)c1C` gave MT1-MMP act inh -9, ADAM10 inh -1, ADAM17 inh -1, MPTP inh -4, GRIN3A LBD mod -10 and SKN-1 block 3.
Oc1ccc(/C=N/NC(=S)Nc2cccnc2)c(O)c1 was read as MT1-MMP act inh -7, ADAM10 inh -26, ADAM17 inh -7, MPTP inh 3, GRIN3A LBD mod 12* and SKN-1 block -9.
`CCN(CC)c1ccc(C2C(C(=O)OCCOC)=C(C)NC3=C2C(=O)CCC3)cc1` (stereo not drawn) gave MT1-MMP act inh 1, ADAM10 inh -95, ADAM17 inh -34, MPTP inh 0, GRIN3A LBD mod 3 and SKN-1 block -1.
For Cc1ccc(S(=O)(=O)/C(C#N)=C/c2c[nH]c3ccccc23)cc1 the results were MT1-MMP act inh 1, ADAM10 inh 18, ADAM17 inh 4, MPTP inh 7, GRIN3A LBD mod 13* and SKN-1 block 7.
For c1ccc(-c2csc(-c3ccncc3)n2)cc1 the results were MT1-MMP act inh -1, ADAM10 inh -56, ADAM17 inh -14, MPTP inh 1, GRIN3A LBD mod 0 and SKN-1 block 70*.
For Oc1ccc(Cl)cc1CNCc1ccc(Cl)cc1 the results were MT1-MMP act inh 6, ADAM10 inh 1, ADAM17 inh -2, MPTP inh 0, GRIN3A LBD mod -1 and SKN-1 block 5.
COc1ccc2[nH]c(=O)c(CN(C(=O)c3cccnc3)c3cccc(C)c3)cc2c1 was read as MT1-MMP act inh 0, ADAM10 inh -62, ADAM17 inh -18, MPTP inh 0, GRIN3A LBD mod -1 and SKN-1 block 4.
Brc1ccc2oc(-c3ccn[nH]3)cc2c1 was read as MT1-MMP act inh 2, ADAM10 inh 4, ADAM17 inh 0, MPTP inh 4, GRIN3A LBD mod -10 and SKN-1 block 39*.
For CCOC(=O)c1cnc2nc(NCc3ccc(OC)c(OC)c3)[nH]n2c1=O the results were MT1-MMP act inh 1, ADAM10 inh 5, ADAM17 inh 0, MPTP inh 2, GRIN3A LBD mod -6 and SKN-1 block -7.
`CC1CCCCN1C(=O)c1cccc(NC(=O)c2ccccc2)c1` (stereo not drawn) gave MT1-MMP act inh -1, ADAM10 inh -9, ADAM17 inh 2, MPTP inh 0, GRIN3A LBD mod 0 and SKN-1 block 4.
`CC(C)(C)c1cc(NCCCn2ccnc2)n2ncc(-c3ccc(Cl)cc3)c2n1` gave MT1-MMP act inh -20, ADAM10 inh -290, ADAM17 inh -98, MPTP inh 3, GRIN3A LBD mod 20* and SKN-1 block 26.
`CCCCn1c(C(C)O)nc2ccccc21` (stereo not drawn) gave MT1-MMP act inh -2, ADAM10 inh -4, ADAM17 inh -3, MPTP inh 1, GRIN3A LBD mod 4 and SKN-1 block -23.
Screening CC(C)=C1C(=O)NN(c2ccc(F)c(Cl)c2)C1=O returned MT1-MMP act inh -4, ADAM10 inh 0, ADAM17 inh 0, MPTP inh -1, GRIN3A LBD mod 0 and SKN-1 block 12.
`COc1cc(/C=N/NC(=O)c2cccnc2)ccc1OCC(=O)Nc1ccc(C)cc1` gave MT1-MMP act inh 3, ADAM10 inh -7, ADAM17 inh -6, MPTP inh 1, GRIN3A LBD mod -23 and SKN-1 block -6.
`Cc1cccc(C)c1[N+](=O)[O-]` gave ADAM10 inh -3 and ADAM17 inh -5.
`c1ccc(-c2ccc(C(c3ccccc3)n3ccnc3)cc2)cc1` (stereo not drawn) gave MT1-MMP act inh 3, ADAM10 inh 1, ADAM17 inh -1, MPTP inh 0, GRIN3A LBD mod 2 and SKN-1 block -5.
Screening O=C(/C=C/c1cccs1)NC(=S)Nc1ccc(S(=O)(=O)Nc2ccccc2C(F)(F)F)cc1 returned MT1-MMP act inh 0, ADAM10 inh 8, ADAM17 inh 1, MPTP inh 48, GRIN3A LBD mod 27* and SKN-1 block 9.
COc1ccc(CCN2C(=O)C=CC2=O)cc1OC was read as MT1-MMP act inh 2, ADAM10 inh -3, ADAM17 inh -2, MPTP inh -1, GRIN3A LBD mod 20* and SKN-1 block 9.
Screening CCCCn1c(O)c(/C=C2\C=NN=C2c2ccccc2)sc1=S returned MT1-MMP act inh 5, ADAM10 inh -1, ADAM17 inh -2, MPTP inh 13, GRIN3A LBD mod 26* and SKN-1 block 4.
For O=S(=O)(Nc1nc2ccccc2nc1Nc1ccc2c(c1)OCO2)c1ccccc1 the results were MT1-MMP act inh -7, ADAM10 inh 1, ADAM17 inh -1, MPTP inh 41, GRIN3A LBD mod 8 and SKN-1 block 11.
Screening COc1ccc(Nc2ccc3c(c2)=NC2(CCCCC2)[N+]=3[O-])cc1 returned MT1-MMP act inh -19, ADAM10 inh 6, ADAM17 inh 9.7*, MPTP inh 8, GRIN3A LBD mod -1 and SKN-1 block 25.
For COc1cc(/C=C2\SC(=Nc3ccc(O)cc3)NC2=O)cc(OC)c1O the results were MT1-MMP act inh -55, ADAM10 inh 5, ADAM17 inh 4, MPTP inh -1, GRIN3A LBD mod 13* and SKN-1 block -4.
Screening CC(C)C[C@H](NC(=O)c1[nH]cnc1C(=O)N[C@@H](Cc1ccccc1)C(=O)OCc1ccccc1)C(=O)OC(C)(C)C returned MT1-MMP act inh -17, ADAM10 inh 17, ADAM17 inh 3, MPTP inh -1, GRIN3A LBD mod 0 and SKN-1 block 1.
For O=S(=O)(Nc1ccc(S(=O)(=O)Nc2ccccc2)cc1)c1ccccc1 the results were MT1-MMP act inh 2, ADAM10 inh 7, ADAM17 inh 1, MPTP inh 1, GRIN3A LBD mod 1 and SKN-1 block -6.
Cc1ccc(NC(=O)C(=O)c2c[nH]c3ccccc23)cc1 was read as MT1-MMP act inh 6, ADAM10 inh -4, ADAM17 inh 0, MPTP inh 1, GRIN3A LBD mod -5 and SKN-1 block -12.
O=C(Nn1c(O)c(C=C2N=c3ccccc3=N2)sc1=S)c1ccccc1 was read as MT1-MMP act inh 12, ADAM10 inh -16, ADAM17 inh -9, MPTP inh -1, GRIN3A LBD mod 23* and SKN-1 block 1.
